This note sets out measurements from ChEMBL document CHEMBL4680083, “Identification of Tricyclic Agonists of Sphingosine-1-phosphate Receptor 1 (S1P) Employing Ligand-Based Drug Design” (J Med Chem, 2016).

SMILES strings stand for the structures.

In the first data set the target is Sphingosine 1-phosphate receptor 3 (Homo sapiens, UniProt Q99500). As to the kind of experiment: Agonist activity at human S1P3 expressed in CHO cell membranes assessed as stimulation of [35S]-GTPgamma-S binding measured after 45 mins by liquid scintillation counting method. More on the design: species or system Cell membrane.
Sphingosine 1-phosphate receptor 3, sequence (Q99500 whole entry): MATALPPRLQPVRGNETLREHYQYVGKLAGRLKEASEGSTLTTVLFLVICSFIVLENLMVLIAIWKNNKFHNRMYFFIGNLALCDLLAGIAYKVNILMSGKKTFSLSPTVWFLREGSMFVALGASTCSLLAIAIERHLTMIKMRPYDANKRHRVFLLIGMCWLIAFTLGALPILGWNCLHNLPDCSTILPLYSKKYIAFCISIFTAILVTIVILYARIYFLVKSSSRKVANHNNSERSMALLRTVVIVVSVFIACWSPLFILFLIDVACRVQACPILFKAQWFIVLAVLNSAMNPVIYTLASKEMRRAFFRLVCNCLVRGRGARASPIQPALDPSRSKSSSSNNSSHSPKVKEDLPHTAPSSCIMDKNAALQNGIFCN
Conditions: not given
For the molecule `O=C(O)C1CN(Cc2ccc3c(c2)CCc2nc(-c4onc(-c5ccccc5)c4C(F)(F)F)sc2-3)C1`, the EC50 came to 12 µM.
Regarding `O=C(O)C1CN(Cc2ccc3c(c2)OCCc2c(-c4noc(-c5ccccc5)c4C(F)(F)F)noc2-3)C1`, the EC50 turned out to be 1.6 µM.
For the molecule `CCOc1ccc(-c2onc3c2CCc2cc(CN4CC(C(=O)O)C4)ccc2-3)cc1OCC`, the concentration for a half-maximal effect (EC50) is 14 µM.
For the molecule `CS(=O)(=O)CCNC(=O)C(O)c1ccc2c(c1)CCc1c-2noc1-c1noc(-c2ccccc2)c1C(F)(F)F` (stereo in doubt; 77), the half-maximal effective concentration (EC50) was found to be 18 µM.
Turning to `CC(C)Oc1ccc(-c2onc3c2CCc2cc(CN4CC(C(=O)O)C4)ccc2-3)cc1C#N`, the 50% effective concentration (EC50) was over 63 µM.
For `O=C(O)C1CN(Cc2ccc3c(c2)CCc2c-3noc2-c2cccc(C(F)(F)F)c2)C1`, the EC50 was over 63 µM.
For the molecule `O=C(O)C[C@H]1CCCN(CC(O)c2ccc3c(c2)CCc2c-3noc2-c2noc(-c3ccccc3)c2C(F)(F)F)C1` (stereo in doubt; 74), the 50% effective concentration (EC50) stood at 1.7 µM.
Same read-out and setting: under `CC(C)Oc1ccc(-c2onc3c2CCc2cc(CN4CC(C(=O)O)C4)ccc2-3)c(C(F)(F)F)c1` stands 11 µM.

Tested on in the next data set: not listed separately
Briefly: Plasma concentration in Lewis rat at 1 mg/kg, po measured at 4 hr. In kind it is ADME, organism-based. To be noted: Lewis, plasma. The gist of the method:
(§1)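 Lewis rats received a single oral 1.0 mg/kg dose as solution or suspension in PEG300. Blood was drawn retro-orbitally under isoflurane at 4 h and 24 h, within the blood lymphocyte reduction study. n = 3−4 per group, group mean reported.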
`O=C(O)C1CN(Cc2ccc3c(c2)CCc2nc(-c4onc(-c5ccccc5)c4C(F)(F)F)sc2-3)C1` returned a concentration at 4 h of 230 nM.

The data set is the same for the next values; noted with them: in vivo, 1 mg/kg, 4 h.
`O=C(O)C[C@H]1CCCN(CC(O)c2ccc3c(c2)CCc2c-3noc2-c2noc(-c3ccccc3)c2C(F)(F)F)C1` (stereo in doubt; 74): the concentration stood at 93 nM.

Staying with this data set, now noted: in vivo, 1 mg/kg, 4 h, BLD = below limit of detection.
`CC(C)Oc1ccc(-c2onc3c2CCc2cc(CN4CC(C(=O)O)C4)ccc2-3)cc1C#N`: the Cp entry was “Bld”.

The subject of the next data set is Rattus norvegicus. Briefly: Reduction in circulating lymphocytes count in Lewis rat blood at 1 mg/kg, po measured at 24 hrs by hematology analyzer based analysis. The class given is functional. Also on record: scale not given: the % may be the effect or the level left.
Conditions: not given
The gist of the method: (§2)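 Lewis rats were given an oral dose as a solution or suspension in PEG300, with controls receiving vehicle only. Blood was taken by retro-orbital bleeding under isoflurane at 4 and 24 h. Lymphocytes were counted on a hematology analyzer. Reduction is relative to the vehicle group, averaged over the animals in each group (n = 3−4).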
Take `O=C(O)C1CN(Cc2ccc3c(c2)CCc2nc(-c4onc(-c5ccccc5)c4C(F)(F)F)sc2-3)C1`: the Activity stood at 85%.
In the case of `CC(C)Oc1ccc(-c2onc3c2CCc2cc(CN4CC(C(=O)O)C4)ccc2-3)cc1C#N`, the Activity amounted to 12%.

Still in this data set, the particulars now being: 1 mg/kg, 24 h.
In the case of `O=C(O)C[C@H]1CCCN(CC(O)c2ccc3c(c2)CCc2c-3noc2-c2noc(-c3ccccc3)c2C(F)(F)F)C1` (stereo in doubt; 74), the Activity came to 87%.

Tested on in a further data set: not listed separately
As to the kind of experiment: Selectivity index, ratio of EC50 for agonist activity at human S1P3 expressed in CHO cell membranes to EC50 for agonist activity at human S1P1 expressed in CHO cell membranes. In kind it is cell-based.
Conditions: not given
For the molecule `O=C(O)C1CN(Cc2ccc3c(c2)CCc2nc(-c4onc(-c5ccccc5)c4C(F)(F)F)sc2-3)C1`, the Ratio EC50 worked out at 5000.
On the same count and under the same terms, under `O=C(O)C1CN(Cc2ccc3c(c2)OCCc2c(-c4noc(-c5ccccc5)c4C(F)(F)F)noc2-3)C1` stands 48.
On the same count and under the same terms, the figure for `CCOc1ccc(-c2onc3c2CCc2cc(CN4CC(C(=O)O)C4)ccc2-3)cc1OCC` is 8800; for `CC(C)Oc1ccc(-c2onc3c2CCc2cc(CN4CC(C(=O)O)C4)ccc2-3)cc1C#N` it is over 14000.
As to `O=C(O)C1CN(Cc2ccc3c(c2)CCc2c-3noc2-c2cccc(C(F)(F)F)c2)C1`, the Ratio EC50 was over 200.
For the molecule `CC(C)Oc1ccc(-c2onc3c2CCc2cc(CN4CC(C(=O)O)C4)ccc2-3)c(C(F)(F)F)c1`, the Ratio EC50 turned out to be 460.

Tested on in the next data set: not listed separately
As to the kind of experiment: Plasma concentration in Lewis rat at 1 mg/kg, po measured at 24 hrs. The note with it: Lewis, plasma. The class given is ADME, organism-based. The method, boiled down: as §1
Molecule `O=C(O)C1CN(Cc2ccc3c(c2)CCc2nc(-c4onc(-c5ccccc5)c4C(F)(F)F)sc2-3)C1` came in with a concentration at 24 h of 84 nM.

Still in this data set, the particulars now being: in vivo, 1 mg/kg, 24 h.
For the molecule `O=C(O)C[C@H]1CCCN(CC(O)c2ccc3c(c2)CCc2c-3noc2-c2noc(-c3ccccc3)c2C(F)(F)F)C1` (stereo in doubt; 74), the concentration was 32 nM.

The data set is the same for the next values; noted with them: in vivo, 1 mg/kg, 24 h, BLD = below limit of detection.
As for `CC(C)Oc1ccc(-c2onc3c2CCc2cc(CN4CC(C(=O)O)C4)ccc2-3)cc1C#N`, the Cp entry is on record as “Bld”.

Tested on in another data set: not listed separately
As to the kind of experiment: Ratio of plasma concentration in Lewis rat at 1 mg/kg, po measured at 4 hrs to plasma concentration in Lewis rat at 1 mg/kg, po measured at 24 hrs. In kind it is ADME, organism-based. To be noted: in vivo.
On to `O=C(O)C1CN(Cc2ccc3c(c2)CCc2nc(-c4onc(-c5ccccc5)c4C(F)(F)F)sc2-3)C1`, for which the Ratio is 3.
With `O=C(O)C[C@H]1CCCN(CC(O)c2ccc3c(c2)CCc2c-3noc2-c2noc(-c3ccccc3)c2C(F)(F)F)C1` (stereo in doubt; 74), the Ratio was found to be 4.

The target of another data set is Sphingosine 1-phosphate receptor 1 (Homo sapiens, UniProt P21453). Briefly: Agonist activity at human S1P1 expressed in CHO cell membranes assessed as stimulation of [35S]-GTPgamma-S binding measured after 45 mins by liquid scintillation counting method.
Sphingosine 1-phosphate receptor 1, sequence (P21453 whole entry): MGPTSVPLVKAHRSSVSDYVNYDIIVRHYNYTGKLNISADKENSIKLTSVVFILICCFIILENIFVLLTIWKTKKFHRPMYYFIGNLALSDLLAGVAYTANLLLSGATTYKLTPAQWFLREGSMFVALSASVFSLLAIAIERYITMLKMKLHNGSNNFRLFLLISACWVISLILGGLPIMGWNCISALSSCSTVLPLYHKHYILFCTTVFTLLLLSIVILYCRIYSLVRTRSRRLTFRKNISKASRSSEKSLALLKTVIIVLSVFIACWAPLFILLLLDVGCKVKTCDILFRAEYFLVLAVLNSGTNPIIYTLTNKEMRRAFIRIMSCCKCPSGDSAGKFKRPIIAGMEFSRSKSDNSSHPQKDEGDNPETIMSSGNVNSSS
Conditions: not given
Also on record: species or system Cell membrane. The method, boiled down: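 S1P1/CHO cell membranes at 3 μg protein/well with 3-fold compound dilutions. [35S]GTPγS 0.2 nM final, 45 min at room temperature. Filter-plate capture, water washes, scintillation counting. EC50 taken at 50% of each compound's own Ymax.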
Consider `O=C(O)C1CN(Cc2ccc3c(c2)CCc2nc(-c4onc(-c5ccccc5)c4C(F)(F)F)sc2-3)C1`, for which the EC50 stood at 2.4 nM.
Still for that read-out and setting: under `O=C(O)C1CN(Cc2ccc3c(c2)OCCc2c(-c4noc(-c5ccccc5)c4C(F)(F)F)noc2-3)C1` stands 33 nM.
On the same count and under the same terms, the figure for `CCOc1ccc(-c2onc3c2CCc2cc(CN4CC(C(=O)O)C4)ccc2-3)cc1OCC` is 1.6 nM; for `CS(=O)(=O)CCNC(=O)C(O)c1ccc2c(c1)CCc1c-2noc1-c1noc(-c2ccccc2)c1C(F)(F)F` (stereo in doubt; 77) it is 200 nM.
The same measure, in the same setting: the figure for `CC(C)Oc1ccc(-c2onc3c2CCc2cc(CN4CC(C(=O)O)C4)ccc2-3)cc1C#N` is 4.6 nM.
Take `O=C(O)C1CN(Cc2ccc3c(c2)CCc2c-3noc2-c2cccc(C(F)(F)F)c2)C1`: the EC50 is 310 nM.
For `O=C(O)C[C@H]1CCCN(CC(O)c2ccc3c(c2)CCc2c-3noc2-c2noc(-c3ccccc3)c2C(F)(F)F)C1` (stereo in doubt; 74), the 50% effective concentration (EC50) came out at 0.33 nM.
Still for that read-out and setting: under `CC(C)Oc1ccc(-c2onc3c2CCc2cc(CN4CC(C(=O)O)C4)ccc2-3)c(C(F)(F)F)c1` stands 24 nM.

A further data set has as its system Rattus norvegicus. Briefly: Reduction in circulating lymphocytes count in Lewis rat blood at 1 mg/kg, po measured at 4 hrs by hematology analyzer based analysis. In kind it is functional. Also on record: scale not given: the % may be the effect or the level left.
Conditions: not given
The gist of the method: as §2
For the molecule `O=C(O)C1CN(Cc2ccc3c(c2)CCc2nc(-c4onc(-c5ccccc5)c4C(F)(F)F)sc2-3)C1`, the Activity worked out at 80%.
On the same count and under the same terms, under `CC(C)Oc1ccc(-c2onc3c2CCc2cc(CN4CC(C(=O)O)C4)ccc2-3)cc1C#N` stands -5%.
